Laboratory results from ChEMBL document CHEMBL3875163, “Novel urea and bis-urea primaquine derivatives with hydroxyphenyl or halogenphenyl substituents: Synthesis and biological evaluation” (Eur J Med Chem, 2016).
≈ marks a conversion by molar mass, not a printed value. Calls of active or inactive are those of the source. The rule behind the calls is not given here.

How the values were obtained:
[1] = system: Glycine max; test: Inhibition of soybean LOX assessed as reduction in conversion of sodium linoleate to 13-hydroperoxylinoleic acid at 1 x 10^-4 M relative to control
In short: (§1)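 Soybean lipoxygenase incubated at room temperature with sodium linoleate (0.1 mM) and test compound (DMSO stocks); formation of 13-hydroperoxylinoleic acid read at 234 nm. Single-point screening at 1 × 10^-4 M; IC50 from several concentrations. At least triplicate.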

[2] = Growth inhibition of human MCF7 cells after 72 hrs by MTT assay; assay type: functional, cell-based; conditions: MCF7, 72 h
In short: (§2)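 Modified NCI DTP protocol: cells in DMEM with 10% FBS, 2 mM glutamine, antibiotics, 37 °C, 5% CO2; seeded 1 × 10^4 to 3 × 10^4 cells/ml on day 0, exposed to five 10-fold dilutions (10^-8 to 10^-4 M) for 72 h; solvent control. MTT read-out; quadruplicate points in three experiments; IC50 by linear regression of growth percentages bracketing 50%.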

[3] = Growth inhibition of human HeLa cells after 72 hrs by MTT assay; assay type: functional, cell-based
[4] = Antioxidant activity assessed as DPPH radical scavenging activity at 100 uM after 60 mins relative to control; assay type: functional
In short: (§3)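 Compound in DMSO added to DPPH in absolute ethanol, 0.1 mM final; absorbance at 517 nm after 20 and 60 min at room temperature. At least triplicate.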

[5] = Antioxidant activity assessed as DPPH radical scavenging activity at 100 uM after 20 mins relative to control; assay type: functional; in short: as §3
[6] = Growth inhibition of human SW620 cells after 72 hrs by MTT assay; assay type: functional, cell-based; conditions: SW-620, 72 h; in short: as §2
[7] = Growth inhibition of human NCI-H460 cells after 72 hrs by MTT assay; assay type: functional, cell-based; conditions: NCI-H460, 72 h; in short: as §2
[8] = Antioxidant activity assessed as inhibition of AAPH-induced linoleic acid lipid peroxidation at 1 x 10^-4 M by UV-absorbance method relative to control; assay type: functional
In short: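 Linoleic acid peroxidation: 16 mM sodium linoleate dispersion in 0.05 M phosphate buffer pH 7.4 at 37 °C under air, initiated by AAPH (40 mM solution); compound at 1 × 10^-4 M; oxidation followed at 234 nm. At least triplicate.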

[9] = Growth inhibition of human CEM cells after 72 hrs by MTT assay; assay type: functional, cell-based; conditions: CCRF-CEM
[10] = Growth inhibition of human MIAPaCa2 cells after 72 hrs by MTT assay; assay type: functional, cell-based; conditions: MIA PaCa-2, 72 h
[11] = Growth inhibition of mouse L1210 cells after 72 hrs by MTT assay; assay type: functional, cell-based; conditions: L1210, 72 h
[12] = Growth inhibition of human Molt4/C8 cells after 72 hrs by MTT assay; assay type: functional, cell-based; conditions: MOLT-4, 72 h
[13] = Inhibition of soybean LOX assessed as reduction in conversion of sodium linoleate to 13-hydroperoxylinoleic acid; design: species or system Glycine max; in short: as §1
[14] = system: MCF7; test: Induction of apoptosis in human MCF7 cells assessed as increase in cleaved PARP-1 expression at 0.31 uM after 72 hrs by immunoblot method; assay type: functional, cell-based
In short: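 MCF-7 treated at 0.31 µM for up to 72 h, controls DMSO and 1 µM doxorubicin. Lysates (CelLytic M with protease inhibitors), BCA quantification; 5 µg protein on 4-20% gels, nitrocellulose transfer, milk block; anti-PARP-1 (1:1000), GAPDH loading control (1:5000) overnight 4 °C, HRP anti-rabbit 1:2000, ECL detection; three independent experiments.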

[15] = system: MCF7; test: Induction of apoptosis in human MCF7 cells assessed as increase in number of late apoptotic/necrotic cells at 0.31 uM after 72 hrs by Annexin-V FITC/propidium iodide staining based flow cytometry; assay type: functional, cell-based
In short: (§4)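 MCF-7 treated 0.31 µM for 72 h, DMSO control. Washed cells at 1 × 10^6 per 100 µl Annexin V binding buffer, stained FITC Annexin V plus PI 15 min room temperature in dark; 10 000 cells by flow cytometry (ex 488, em 530/580 nm). Viable, early apoptotic, late apoptotic/necrotic and necrotic fractions; three experiments, Duncan test.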

[16] = system: MCF7; test: Induction of apoptosis in human MCF7 cells assessed as increase in number of necrotic cells at 0.31 uM after 72 hrs by Annexin-V FITC/propidium iodide staining based flow cytometry; assay type: functional, cell-based; in short: as §4
[17] = Cell cycle arrest in human MCF7 cells assessed as decrease in G1 population at 0.31 uM after 24 hrs by propidium iodide staining based flow cytometry; assay type: functional
In short: (§5)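 MCF-7 grown in EMEM with 10% FBS, L-glutamine, pyruvate, insulin; treated 0.31 µM for 24 h, DMSO (0.022%) vehicle control. Cells ethanol-fixed (70%, 24 h, -20 °C), RNase A 20 µg/ml 30 min 37 °C, PI 5.5 µg/ml 10 min dark; 20 000 cells by flow cytometry; G1, S, G2/M fractions; three independent experiments, Newman-Keuls test.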

[18] = Cell cycle arrest in human MCF7 cells assessed as increase in G2/M population at 0.31 uM after 24 hrs by propidium iodide staining based flow cytometry; assay type: functional; in short: as §5
[19] = system: MCF7; test: Potency index, ratio of ciplatin IC50 to compound IC50 for human MCF7 cells; assay type: functional
[20] = Cytotoxicity against HEK cells assessed as reduction in cell viability at 12.5 to 200 ug/ml after 24 hrs by MTT assay; assay type: toxicity, cell-based; conditions: human, hek293, 24 h
In short: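 HEK 293 cells, 5 × 10^3 per well, treated next day for 24 h with compound (range within 200 to 1.5625 µg/ml). MTT 0.5 mg/ml in DMEM/10% FBS, 4 h at 37 °C, 5% CO2; formazan in DMSO, A570. Viability as percent of untreated control; triplicates, three independent experiments.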

[21] = system: Staphylococcus aureus; test: Antibacterial activity against methicillin resistant Staphylococcus aureus MFBF 10682 after 18 hrs by serial microdilution broth assay; assay type: functional; conditions: MFBF 10682, 18 h
In short: (§6)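 EUCAST-based broth microdilution in Mueller-Hinton broth. Glycerol stock cultures grown in trypticase soy broth 18 h at 37 °C; inoculum in PBS pH 7.4 at 0.5 McFarland, diluted 1:10 in broth. Compounds from DMSO stocks, 1000 to 0.78125 µg/ml; 18 h aerobic, 35 °C, dark. TTC 0.5 mg/ml added, 3 h, then HCl/isopropanol, A490. MIC = lowest concentration giving 50% inhibition vs untreated; duplicates, averaged.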

[22] = system: Staphylococcus aureus; test: Antibacterial activity against methicillin sensitive Staphylococcus aureus ATCC 25923 after 18 hrs by serial microdilution broth assay; assay type: functional; conditions: ATCC 25923, 18 h; in short: as §6
[23] = system: Bacillus pumilus; test: Antibacterial activity against Bacillus pumilus NCTC 8241 after 18 hrs by serial microdilution broth assay; assay type: functional; conditions: NCTC 8241, 18 h
In short: (§7)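 Broth microdilution MIC per EUCAST for aerobic bacteria in Mueller-Hinton broth, serial dilution 1000 to 0.78125 µg/ml from 10 mg/ml DMSO stocks. Inoculum from trypticase soy broth cultures (18 h, 37 °C), set to 0.5 McFarland in PBS pH 7.4, diluted 1:10. 18 h aerobic incubation at 35 °C in dark, then TTC 0.5 mg/ml for 3 h, HCl-isopropanol, A490. MIC = lowest concentration giving 50% inhibition versus untreated; duplicates.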

[24] = system: Pseudomonas aeruginosa; test: Antibacterial activity against multi-drug resistant Pseudomonas aeruginosa MFBF after 18 hrs by serial microdilution broth assay; assay type: functional; in short: as §6
[25] = system: Enterococcus faecalis; test: Antibacterial activity against vancomycin resistant Enterococcus faecalis MFBF 11419 after 18 hrs by serial microdilution broth assay; assay type: functional; conditions: MFBF 11419, 18 h; in short: as §6
[26] = system: Pseudomonas aeruginosa; test: Antibacterial activity against Pseudomonas aeruginosa ATCC 9027 after 18 hrs by serial microdilution broth assay; assay type: functional; conditions: ATCC 9027, 18 h; in short: as §6
[27] = system: Candida albicans; test: Antifungal activity against Candida albicans ATCC 90028 after 18 hrs by serial microdilution broth assay; assay type: functional; conditions: ATCC 90028, 18 h
In short: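 Yeast microdilution in RPMI 1640 with glutamine plus 2% glucose, 1000 to 0.78125 µg/ml from 10 mg/ml DMSO stocks. Growth read with XTT (10 mg/ml) mixed 7:1 with menadione (1 mg/ml in acetone), absorbance at 540 nm. MIC taken as lowest concentration giving 50% growth inhibition versus untreated cells; tests in duplicate.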

[28] = system: Escherichia coli; test: Antibacterial activity against Escherichia coli ATCC 10535 after 18 hrs by serial microdilution broth assay; assay type: functional; conditions: ATCC 10535, 18 h; in short: as §7
[29] = system: Staphylococcus aureus; test: Antibacterial activity against Staphylococcus aureus ATCC 6538 after 18 hrs by serial microdilution broth assay; assay type: functional; conditions: ATCC 6538, 18 h; in short: as §7
[30] = system: Staphylococcus aureus; test: Antibacterial activity against methicillin sensitive Staphylococcus aureus ATCC 25213 after 18 hrs by serial microdilution broth assay; assay type: functional; conditions: ATCC 25213, 18 h; in short: as §7
[31] = system: Bacillus spizizenii; test: Antibacterial activity against Bacillus subtilis ATCC 6633 after 18 hrs by serial microdilution broth assay; assay type: functional; conditions: ATCC 6633, 18 h; in short: as §7
[32] = system: Pseudomonas aeruginosa; test: Antibacterial activity against Pseudomonas aeruginosa ATCC 27853 after 18 hrs by serial microdilution broth assay; assay type: functional; conditions: ATCC 27853, 18 h; in short: as §7
[33] = system: Enterococcus faecalis; test: Antibacterial activity against vancomycin susceptible Enterococcus faecalis ATCC 29212 after 18 hrs by serial microdilution broth assay; assay type: functional; conditions: ATCC 29212, 18 h; in short: as §7
[34] = system: Staphylococcus aureus; test: Antibacterial activity against methicillin resistant Staphylococcus aureus MFBF 10679 after 18 hrs by serial microdilution broth assay; assay type: functional; conditions: MFBF 10679, 18 h; in short: as §6
[35] = system: Bacillus cereus; test: Antibacterial activity against Bacillus cereus ATCC 11778 after 18 hrs by serial microdilution broth assay; assay type: functional; conditions: ATCC 11778, 18 h; in short: as §7
[36] = Hemolytic activity against human RBC at 100 ug/ml after 1 hr relative to control; assay type: ADME, cell-based, Erythrocyte; conditions: red blood cells (RBC), read-out: Activity

inhibition [1] [%] | IC50 [13] [µM] | SMILES | IC50 [2] [µM] | IC50 [3] [µM] | Activity [4] [%] | Activity [5] [%] | IC50 [6] [µM] | IC50 [7] [µM] | inhibition [8] [%] | IC50 [9] [µM] | IC50 [10] [µM] | IC50 [11] [µM] | IC50 [12] [µM] | further results
67.4 | 40 | COc1cc(NC(C)CCCNC(=O)NNC(=O)Nc2cccc(F)c2)c2ncccc2c1 (stereo unspecified) | 0.15 | > 250 | 100 | 75.7 | 9.5 | 50 | 58.2 | 98 | 69 | 108 | ≥ 250 | 
31.9 |  | COc1cc(NC(C)CCCNC(=O)NNC(=O)Nc2ccc(F)cc2)c2ncccc2c1 (stereo unspecified) | 0.31 | ≥ 250 |  | 7.6 | > 100 | > 100 |  | 118 | ≥ 250 | 104 | ≥ 250 | Activity [14]: Active; Activity [15]: Active; Activity [16]: Active; Activity [17]: Active; Activity [18]: Active; Ratio IC50 [19]: 42
55.8 | 85 | COc1cc(NC(C)CCCNC(=O)NNC(=O)Nc2ccc(C(F)(F)F)cc2)c2ncccc2c1 (stereo unspecified) | 0.1 | 15 | 96.1 | 99 | 12 | 12 | 75.3 | 18 | 19 | 18 | 24 | 

SMILES | inhibition [1] [%] | IC50 [13] [µM] | IC50 [2] [µM] | IC50 [3] [µM] | Activity [4] [%] | Activity [5] [%] | IC50 [6] [µM] | IC50 [7] [µM] | inhibition [8] [%] | IC50 [9] [µM] | IC50 [10] [µM] | IC50 [11] [µM] | IC50 [12] [µM] | further results
COc1cc(NC(C)CCCNC(=O)Nc2ccc(Br)cc2)c2ncccc2c1 (stereo unspecified) | 37.1 |  | 2.6 | 20 | 46.4 | 46.2 | 23 | 30 | 80.4 | 23 | 23 | 18 | 25 | Activity [20]: Non-Toxic; MIC50 [21]: > 100 µg/mL; MIC50 [22]: > 100 µg/mL; MIC50 [23]: 100 µg/mL (≈ 219 µM); MIC50 [24]: 100 µg/mL (≈ 219 µM); MIC50 [25]: > 100 µg/mL; MIC50 [26]: 100 µg/mL (≈ 219 µM); MIC50 [27]: > 100 µg/mL; MIC50 [28]: > 100 µg/mL; MIC50 [29]: 50 µg/mL (≈ 109 µM); MIC50 [30]: > 100 µg/mL; MIC50 [31]: 25 µg/mL (≈ 54.7 µM); MIC50 [32]: 25 µg/mL (≈ 54.7 µM); MIC50 [33]: > 100 µg/mL; MIC50 [34]: > 100 µg/mL; MIC50 [35]: 50 µg/mL (≈ 109 µM); hemolysis at 1 h, 100 ug/ml [36]: < 1%
